We go through 25 compounds from ChEMBL document CHEMBL3286362, “Farnesyltransferase inhibitors: CAAX mimetics based on different biaryl scaffolds” (Bioorg Med Chem Lett, 2014).

A short description of assay [1]: (§1) Growth inhibition of RASMC after 72 hrs by Coulter counting analysis. Format: functional, Rattus norvegicus. A digest of the protocol: (§2)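 Proliferation of cultured rat aortic smooth muscle cells, with test agents given as isopropyl esters to aid membrane permeability; IC50 values derived.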
Assay [2] addresses T1, Protein farnesyltransferase (Homo sapiens, UniProt P49354+P49356). The assay can be described thus: Inhibition of recombinant FTase (unknown origin) by spectrofluorimetric analysis. Format: protein-complex assay.
For assay [3], the target named is T1, Protein farnesyltransferase. Nature of the assay: Inhibition of recombinant FTase (unknown origin) at 20 uM by spectrofluorimetric analysis relative to control. The format is protein-complex assay. A digest of the protocol:
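Fluorescence-based FTase activity assay; free acids screened at a single 20 µM concentration and percent inhibition determined.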

The species entered for assay [4] is Rattus norvegicus. Described as §1. The format is functional. A digest of the protocol: as §2
Assay [5] is described as follows: (§3) Inhibition of FTase-mediated RAS prenylation in RASMC after 72 hrs by Western blotting analysis. More on the design: species or system Rattus norvegicus. The gist of the method: (§4)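 Rat aortic SMCs incubated 72 h with 25 to 400 µM of test ester or without it, alongside simvastatin 2 µM as positive control. Total cell lysates were prepared and Ras prenylation was assessed by Western blot with anti-Ras antibody (clone RAS10).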

For assay [6], the species on record is Rattus norvegicus. The assay is described as §3. A digest of the protocol: as §4
The species named for assay [7] is Rattus norvegicus. The assay can be described thus: Inhibition of FTase-mediated RAS prenylation in RASMC at 2 uM after 72 hrs by Western blotting analysis. The gist of the method:
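Rat aortic smooth muscle cells were incubated for 72 h with or without test ester (25–400 µM) or with the HMG-CoA reductase inhibitor simvastatin (2 µM) as positive control. Total cell lysates were then prepared and Ras prenylation was assessed by western blot using an anti-Ras antibody (clone RAS10).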

Calls of active or inactive are those of the source. The rule behind the calls is not given here.

The compound `CSCC[C@H](NC(=O)c1ccc(NC(=O)Cc2csc(N)n2)cc1-c1cccc2ccccc12)C(=O)OC(C)C` showed an IC50 in assay [1] of 81 µM. For the compound `CSCC[C@H](NC(=O)c1ccc(NC(=O)Cc2csc(N)n2)cc1-c1cccs1)C(=O)OC(C)C`, inhibition in assay [1] was half-maximal at 200 µM (IC50).

`CSCC[C@H](NC(=O)c1ccc(OCC2COc3ccccc3O2)cc1-c1ccsc1)C(=O)O` (stereo not given in full): the IC50 in assay [2] came to 5 µM. In assay [3], the inhibition was found to be 96.6%.

With `CSCC[C@H](NC(=O)c1ccc(NC(=O)Cc2csc(N)n2)cc1-c1cccs1)C(=O)O`, in assay [3], the inhibition turned out to be 53.8%. The same measure, in the same setting: in the case of `CSCC[C@H](NC(=O)c1ccc(NC(=O)Cc2csc(N)n2)cc1-c1ccsc1)C(=O)O` it was 20.9%. With `CSCC[C@H](NC(=O)c1ccc(OCC2COc3ccccc3O2)cc1-c1ccco1)C(=O)OC(C)C` (stereo not given in full), 99 µM corresponded to half-maximal inhibition in assay [1] (IC50). On to `CSCC[C@H](NC(=O)c1ccc(OCC2COc3ccccc3O2)cc1-c1cncc2ccccc12)C(=O)OC(C)C` (stereo not given in full), for which, in the assay filed under Rattus norvegicus [4], the “growth inhibition (GI)” value is “inactive”. For `CSCC[C@H](NC(=O)c1ccc(NC(=O)Cc2csc(N)n2)cc1-c1cncc2ccccc12)C(=O)O`, the inhibition in assay [3] is 0%.

On to `CSCC[C@H](NC(=O)c1ccc(OCC2COc3ccccc3O2)cc1-c1ccoc1)C(=O)O` (stereo not given in full), for which the inhibition in assay [3] turned out to be 48.7%. In the case of `CSCC[C@H](NC(=O)c1ccc(NC(=O)Cc2csc(N)n2)cc1-c1ccoc1)C(=O)OC(C)C`, the half-maximal inhibitory concentration (IC50) stood at 259 µM in assay [1] and 100 µM in assay [5]. In addition, the “growth inhibition (GI)” value in the assay filed under Rattus norvegicus [4] is “Dose-dependent effect”. The inhibition entry in the assay filed under Rattus norvegicus [6] was “Dose-dependent effect”. With `CSCC[C@H](NC(=O)c1ccc(OCC2COc3ccccc3O2)cc1-c1cccs1)C(=O)O` (stereo not given in full), the inhibition in assay [3] is 90%.

Consider `CSCC[C@H](NC(=O)c1ccc(OCC2COc3ccccc3O2)cc1-c1ccsc1)C(=O)OC(C)C` (stereo not given in full), for which, in the assay filed under Rattus norvegicus [4], the “growth inhibition (GI)” value is “inactive”. In assay [1], `CSCC[C@H](NC(=O)c1ccc(NC(=O)Cc2csc(N)n2)cc1-c1ccsc1)C(=O)OC(C)C` gave an IC50 of 123 µM. `CSCC[C@H](NC(=O)c1ccc(OCC2COc3ccccc3O2)cc1-c1ccoc1)C(=O)OC(C)C` (stereo not given in full) showed an IC50 in assay [1] of 61 µM. For the compound `CSCC[C@H](NC(=O)c1ccc(NC(=O)Cc2csc(N)n2)cc1-c1ccco1)C(=O)O`, in assay [3], the inhibition was determined as 15.4%. In assay [1], `CSCC[C@H](NC(=O)c1ccc(NC(=O)Cc2csc(N)n2)cc1-c1ccco1)C(=O)OC(C)C` returned an IC50 of 110 µM. Consider `CSCC[C@H](NC(=O)c1ccc(NC(=O)Cc2csc(N)n2)cc1-c1cncc2ccccc12)C(=O)OC(C)C`, for which the 50% inhibitory concentration (IC50) in assay [1] was 252 µM. `CSCC[C@H](NC(=O)c1ccc(OCC2COc3ccccc3O2)cc1-c1ccco1)C(=O)O` (stereo not given in full): the inhibition in assay [3] worked out at 51.5%. Consider `CSCC[C@H](NC(=O)c1ccc(NC(=O)Cc2csc(N)n2)cc1-c1ccoc1)C(=O)O`, for which the IC50 in assay [2] turned out to be 2.8 µM. In addition, in assay [3], the inhibition was 98.7%.

In assay [1], `CSCC[C@H](NC(=O)c1ccc(OCC2COc3ccccc3O2)cc1-c1cccc2ccccc12)C(=O)OC(C)C` (stereo not given in full) returned a concentration for half-maximal inhibition (IC50) of 155 µM. With `CCC(C)(C)C(=O)O[C@H]1C[C@@H](C)C=C2C=C[C@H](C)[C@H](CC[C@@H]3C[C@@H](O)CC(=O)O3)[C@H]21`, the inhibition result in the assay listed under Rattus norvegicus [7] is “Active”. Regarding `CSCC[C@H](NC(=O)c1ccc(OCC2COc3ccccc3O2)cc1-c1cncc2ccccc12)C(=O)O` (stereo not given in full), in assay [3], the inhibition amounted to 14.5%. As to `CSCC[C@H](NC(=O)c1ccc(OCC2COc3ccccc3O2)cc1-c1cccs1)C(=O)OC(C)C` (stereo not given in full), the IC50 in assay [1] was 81 µM. As to `CSCC[C@H](NC(=O)c1ccc(OCC2COc3ccccc3O2)cc1-c1cccc2ccccc12)C(=O)O` (stereo not given in full), the inhibition in assay [3] was 41.7%. For the compound `CSCC[C@H](NC(=O)c1ccc(NC(=O)Cc2csc(N)n2)cc1-c1cccc2ccccc12)C(=O)O`, the inhibition in assay [3] came out at 90.4%.
